Reference: ChEMBL document CHEMBL3046772, “Synthesis and antifeedant activity of new oxadiazolyl 3(2H)-pyridazinones” (2003)

Assays:
Format in all cases: functional
Ostrinia furnacalis [1] = assay: Antifeedant activity against fifth-instar larval stage of Ostrinia furnacalis (Asian corn borer) assessed as feeding deterrence index at 500 mg/kg after 24 hr by diet-choice assay
Procedure, shortened: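 Newly moulted fifth-instar larvae offered artificial diet with compound added (dissolved in acetone, mixed into diet ingredients before preparation) at 500 mg/kg versus solvent-only control diet. Five replicates of 10 larvae. After 24 h, deterrency index (%) = [(C − T)/(C + T)] × 100, where C and T are amounts of control and treated diet eaten.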

Ostrinia furnacalis [2] = assay: Antifeedant activity against fifth-instar larval stage of Ostrinia furnacalis (Asian corn borer) assessed as larval weight gain at 5 mg/kg after 5 days by diet-choice assay (reference value: 43.3 +/- 20.8 mg)
Ostrinia furnacalis [3] = assay: Antifeedant activity against fifth-instar larval stage of Ostrinia furnacalis (Asian corn borer) assessed as larval weight gain at 20 mg/kg after 5 days by diet-choice assay (reference value: 43.3 +/- 20.8 mg)
Ostrinia furnacalis [4] = assay: Antifeedant activity against fifth-instar larval stage of Ostrinia furnacalis (Asian corn borer) assessed as larval weight gain at 10 mg/kg after 5 days by diet-choice assay (reference value: 43.3 +/- 20.8 mg)

Compound | FDI (Ostrinia furnacalis [1]) [%] | Activity (Ostrinia furnacalis [2]) [mg] | Activity (Ostrinia furnacalis [3]) [mg] | Activity (Ostrinia furnacalis [4]) [mg]
CC(C)(C)n1ncc(OCc2nnc(-c3cc(F)c(Cl)cc3Cl)o2)c(Cl)c1=O | 35.16 | – | – | –
CC(C)(C)n1ncc(OCc2nnc(-c3ccccc3)o2)c(Cl)c1=O | 57.61 | 42.3 | 6.6 | 16.2
CC(C)(C)n1ncc(OCc2nnc(-c3ccccc3F)o2)c(Cl)c1=O | 41.34 | – | – | –
C/C=C(\C)C(=O)O[C@H]1C[C@@H](OC(C)=O)[C@@]2(C(=O)OC)CO[C@H]3[C@@H](O)[C@@](C)([C@]45O[C@@]4(C)[C@@H]4C[C@H]5O[C@@H]5OC=C[C@@]54O)[C@H]4[C@]1(CO[C@]4(O)C(=O)OC)[C@@H]32 [AZADIRACHTIN A] | 59.9 | 22 | 1.2 | 7.8
CC(C)(C)n1ncc(OCc2nnc(-c3ccc(Cl)cc3)o2)c(Cl)c1=O | 46.73 | – | – | –
CC(C)(C)n1ncc(OCc2nnc(-c3cccc(F)c3)o2)c(Cl)c1=O | 51.67 | 38.4 | 8.7 | 22.6
CCc1ccc(-c2nnc(COc3cnn(C(C)(C)C)c(=O)c3Cl)o2)cc1 | 40.18 | – | – | –
CC(C)(C)n1ncc(OCc2nnc(-c3ccc(F)cc3)o2)c(Cl)c1=O | 51.08 | – | – | –
COc1ccc(-c2nnc(COc3cnn(C(C)(C)C)c(=O)c3Cl)o2)cc1 | 38.45 | – | – | –
Cc1ccc(-c2nnc(COc3cnn(C(C)(C)C)c(=O)c3Cl)o2)cc1 | 4.28 | – | – | –
